# Experimental data as given in ChEMBL document CHEMBL1122207, “Antitumor agents. 2. Bisguanylhydrazones of anthracene-9,10-dicarboxaldehydes” (1982).
# Columns and labels:
# Type in all cases: functional
# Mus musculus [1] = species on record: Mus musculus; assay: Anticancer activity measured as the number of survivors of the total treated mice with P-388 leukemia at 30 days.
# In short: (§1)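 BDF1 or CDF1 mice given 10^6 ascitic P-388 leukemia cells ip, then treated ip on days 1, 5 and 9. Cures are survivors over total treated at 30 days.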
# Mus musculus [2] = assay: Percent increase in median life span of BDF1 mice with P-388 leukemia at dose 18.8 mg/kg administered intraperitoneally; details: BDF1, P388, ip, route intraperitoneal
# Mus musculus [3] = species on record: Mus musculus; assay: Number of survivors of the total treated mice with B-16 melanoma, at 60 days.
# In short: (§2)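 BDF1 mice were implanted ip with a homogenate from 0.05 g of B-16 melanoma and dosed ip on days 1-9. Cures are survivors over total at 60 days.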
# Mus musculus [4] = assay: Percent increase in median life span of BDF1 mice with P-388 leukemia at dose 160 mg/kg administered intraperitoneally; details: BDF1, P388, ip, route intraperitoneal
# Mus musculus [5] = assay: Percent increase in median life span of BDF1 mice with B-16 melanoma at dose 3.1 mg/kg administered intraperitoneally; details: BDF1, B16, ip, route intraperitoneal
# In short: (§3)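 BDF1 mice were implanted ip with a homogenate from 0.05 g of B-16 melanoma. Ip dosing ran on days 1-9, starting 24 h after implant, in dose-response studies following NCI protocols. The read-out was percent increase in life span (ILS). T/C ≥125% was taken as significant.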
# Mus musculus [6] = assay: Percent increase in median life span of BDF1 mice with advanced L-1210 leukemia administered intraperitoneally; treatment day +2 ip
# Mus musculus [7] = assay: Percent increase in median life span of BDF1 mice with P-388 leukemia at dose 50 mg/kg administered intraperitoneally; range 25-91%; range 25-91%, 1, 5, 9 days of ip treatment relative to tumor inoculation; details: BDF1, P388, ip, 216 h, route intraperitoneal
# In short: (§4)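 BDF1 or CDF1 mice given 10^6 ascitic leukemia cells ip, then dosed ip on days 1, 5 and 9. Read-out is percent increase in life span versus untreated controls. Cures were scored as survivors/total at 30 days; when cures reached 50% or more, the run was extended until a specific ILS could be calculated. T/C ≥125% counted as significant.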
# Mus musculus [8] = species on record: Mus musculus; assay: Cures is the number of survivors of the total treated mice (8) with Colon 26, at 60 days.
# Mus musculus [9] = species on record: Mus musculus; assay: Cures is the number of survivors of the total treated mice (6) with P-388 leukemia, at 30 days.; in short: as §1
# Mus musculus [10] = assay: Percent increase in median life span of BDF1 mice with B-16 melanoma at dose 6 mg/kg administered intraperitoneally; range 100-167; 1-9 days of ip treatment relative to tumor inoculation; details: BDF1, B16, ip, route intraperitoneal; in short: as §3
# Mus musculus [11] = assay: Percent increase in median life span of BDF1 mice with Colon 26 at dose 12.5 mg/kg administered intraperitoneally; 1, 5, 9 days of ip treatment relative to tumor inoculation; details: BDF1, Colon 26, ip, 216 h, route intraperitoneal
# Mus musculus [12] = species on record: Mus musculus; assay: Cures is the number of survivors of the total treated mice (20) with B-16 melanoma, at 60 days.; in short: as §2
# Mus musculus [13] = species on record: Mus musculus; assay: Cures is the number of survivors of the total treated animals (12 mice) with P-388 leukemia, at 30 days.; in short: as §1
# Mus musculus [14] = assay: Percent increase in median life span of BDF1 mice with advanced P-388 leukemia at dose 25 mg/kg administered intraperitoneally; 4, 8, 12 days of ip treatment relative to tumor inoculation; details: P388, ip, 288 h, route intraperitoneal
# Mus musculus [15] = assay: Percent increase in median life span of BDF1 mice with P-388 leukemia at dose 5 mg/kg administered intraperitoneally; details: BDF1, P388, ip, route intraperitoneal
# Mus musculus [16] = assay: Percent increase in median life span of BDF1 mice with B-16 melanoma at dose 0.8 mg/kg administered intraperitoneally; details: BDF1, B16, ip, route intraperitoneal; in short: as §3
# Mus musculus [17] = species on record: Mus musculus; assay: Cures is the number of survivors of the total treated mice (6) with P-388 leukemia, at 60 days.
# Mus musculus [18] = assay: Percent increase in median life span of BDF1 mice with P-388 leukemia at dose 300 mg/kg administered intraperitoneally; details: BDF1, P388, ip, route intraperitoneal
# Mus musculus [19] = assay: Percent increase in median life span of BDF1 mice with B-16 melanoma at dose 300 mg/kg administered intraperitoneally; details: BDF1, B16, ip, route intraperitoneal; in short: as §3
# Mus musculus [20] = assay: Percent increase in median life span of BDF1 mice with L-1210 leukemia at dose 6.2 mg/kg administered intraperitoneally; 1, 5, 9 days of ip treatment relative to tumor inoculation; details: BDF1, L1210, ip, 216 h, route intraperitoneal; in short: as §4
# Mus musculus [21] = assay: Percent increase in median life span of BDF1 mice with B-16 melanoma at dose 6.25 mg/kg administered intraperitoneally; 1-9 days of ip treatment relative to tumor inoculation; details: BDF1, B16, ip, route intraperitoneal; in short: as §3
# Mus musculus [22] = species on record: Mus musculus; assay: Cures is the number of survivors of the total treated mice (10) with advanced B-16 melanoma, at 30 days.
# Mus musculus [23] = assay: Percent increase in median life span of BDF1 mice with advanced B-16 melanoma at dose 6.2 mg/kg administered intraperitoneally; 5, 9, 13 days of ip treatment relative to tumor inoculation; details: B16, ip, 312 h, route intraperitoneal
# Mus musculus [24] = species on record: Mus musculus; assay: Cures is the number of survivors of the total treated mice (12) with P-388 leukemia, at 30 days.; in short: as §1
# Mus musculus [25] = assay: Percent increase in median life span of BDF1 mice with P-388 leukemia at dose 6.25 mg/kg administered intraperitoneally; range 125-145%; 1, 5, 9 days of ip treatment relative to tumor inoculation; details: BDF1, P388, ip, 216 h, route intraperitoneal; in short: as §4
# Mus musculus [26] = species on record: Mus musculus; assay: Cures is the number of survivors of the total treated mice (10) with B-16 melanoma, at 60 days.; in short: as §2
# Mus musculus [27] = species on record: Mus musculus; assay: Cures is the number of survivors of the total treated mice (5) with L-1210 leukemia, at 30 days.
# Mus musculus [28] = species on record: Mus musculus; assay: Cures is the number of survivors of the total treated mice (10) with Colon 26, at 60 days.
structure (smiles),measurement,setting,value
Cc1ccc(C)c2c(/C=N/NC3=NCCN3)c3ccccc3c(/C=N/NC3=NCCN3)c12.Cl.Cl,Cures,Mus musculus [1],0
same,ILS at 18.8 mg/kg,Mus musculus [2],57%
same,Cures,Mus musculus [3],0
Cc1cc2c(/C=N/NC3=NCCN3)c3ccccc3c(/C=N/NC3=NCCN3)c2cc1C.Cl.Cl,ILS at 160 mg/kg,Mus musculus [4],77%
same,Cures,Mus musculus [1],0
same,ILS at 3.1 mg/kg,Mus musculus [5],76%
same,Cures,Mus musculus [3],0
Cl.Cl.N=C(NCc1ccco1)N/N=C/c1c2ccccc2c(/C=N/NC(=N)NCc2ccco2)c2ccccc12,ILS,Mus musculus [6],<25%
same,ILS at 50 mg/kg,Mus musculus [7],91%
same,Cures,Mus musculus [8],0
same,Cures,Mus musculus [9],0
same,ILS at 6 mg/kg,Mus musculus [10],167%
same,ILS at 12.5 mg/kg,Mus musculus [11],109%
same,Cures,Mus musculus [12],6
same,Cures,Mus musculus [13],0
same,ILS at 25 mg/kg,Mus musculus [14],56%
COc1cccc2c1C(=O)c1c(O)c3c(c(O)c1C2=O)C[C@@](O)(C(=O)CO)C[C@@H]3O[C@H]1C[C@H](N)[C@H](O)[C@H](C)O1 [DOXORUBICIN],ILS at 5 mg/kg,Mus musculus [15],159%
same,ILS at 0.8 mg/kg,Mus musculus [16],275%
same,Cures,Mus musculus [12],18
same,Cures,Mus musculus [17],1
N/C(S)=N/N=C/c1c2ccccc2c(/C=N/N=C(\N)S)c2ccccc12,Cures,Mus musculus [1],0
same,ILS at 300 mg/kg,Mus musculus [18],71%
same,ILS at 300 mg/kg,Mus musculus [19],0%
Cc1ccc2c(/C=N/NC3=NCCN3)c3ccccc3c(/C=N/NC3=NCCN3)c2c1.Cl.Cl,ILS at 6.2 mg/kg,Mus musculus [20],42%
same,ILS at 6.25 mg/kg,Mus musculus [21],172%
same,Cures,Mus musculus [22],3
same,ILS at 6.2 mg/kg,Mus musculus [23],35%
same,ILS at 12.5 mg/kg,Mus musculus [11],≥ 63%
same,Cures,Mus musculus [24],1
same,ILS at 6.25 mg/kg,Mus musculus [25],145%
same,Cures,Mus musculus [26],4
same,Cures,Mus musculus [27],0
same,Cures,Mus musculus [28],0
